Reference: publication PMC11003496 (Journal of Enzyme Inhibition and Medicinal Chemistry, 2023)
Where two headings read alike, the source gives them in different places. One block for each molecule: values may come before it.

Legend:
HCT116 colorectal cancer = experiment: MTT cell viability assay, HCT-116; format: cell-based; conditions: read-out: HCT-116 IC50, 48 h, mean of six values
[1] = test system: A549 non-small cell lung cancer; experiment: MTT cell viability assay, A549; format: cell-based; conditions: read-out: A549 IC50
COX-1 = biological target: T1, COX-1 (Ovis aries, UniProt P05979); experiment: In vitro COX-1 inhibition; format: biochemical
T1 sequence (P05979 25-600): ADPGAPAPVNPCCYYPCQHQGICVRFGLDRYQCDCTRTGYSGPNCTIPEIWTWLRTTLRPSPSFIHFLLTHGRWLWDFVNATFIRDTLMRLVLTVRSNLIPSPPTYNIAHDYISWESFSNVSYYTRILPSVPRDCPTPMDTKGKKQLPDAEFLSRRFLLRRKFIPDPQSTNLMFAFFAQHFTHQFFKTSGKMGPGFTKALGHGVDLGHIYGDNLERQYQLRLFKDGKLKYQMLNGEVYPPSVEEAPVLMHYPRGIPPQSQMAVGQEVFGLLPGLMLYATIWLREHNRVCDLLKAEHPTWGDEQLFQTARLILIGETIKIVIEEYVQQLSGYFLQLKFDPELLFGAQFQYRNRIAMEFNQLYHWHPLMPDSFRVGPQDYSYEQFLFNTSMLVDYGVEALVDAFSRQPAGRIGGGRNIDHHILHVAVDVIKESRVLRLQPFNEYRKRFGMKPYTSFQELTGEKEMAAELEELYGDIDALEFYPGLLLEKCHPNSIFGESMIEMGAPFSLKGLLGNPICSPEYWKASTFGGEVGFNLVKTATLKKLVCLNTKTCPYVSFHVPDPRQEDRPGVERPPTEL

COX-2 = biological target: T2, COX-2 (Homo sapiens, UniProt P35354); experiment: biochemical; conditions: for COX-2 S.I.: in vitro COX-2 selectivity index, IC50 (COX-1)/IC50 (COX-2)
T2 sequence (P35354 18-604): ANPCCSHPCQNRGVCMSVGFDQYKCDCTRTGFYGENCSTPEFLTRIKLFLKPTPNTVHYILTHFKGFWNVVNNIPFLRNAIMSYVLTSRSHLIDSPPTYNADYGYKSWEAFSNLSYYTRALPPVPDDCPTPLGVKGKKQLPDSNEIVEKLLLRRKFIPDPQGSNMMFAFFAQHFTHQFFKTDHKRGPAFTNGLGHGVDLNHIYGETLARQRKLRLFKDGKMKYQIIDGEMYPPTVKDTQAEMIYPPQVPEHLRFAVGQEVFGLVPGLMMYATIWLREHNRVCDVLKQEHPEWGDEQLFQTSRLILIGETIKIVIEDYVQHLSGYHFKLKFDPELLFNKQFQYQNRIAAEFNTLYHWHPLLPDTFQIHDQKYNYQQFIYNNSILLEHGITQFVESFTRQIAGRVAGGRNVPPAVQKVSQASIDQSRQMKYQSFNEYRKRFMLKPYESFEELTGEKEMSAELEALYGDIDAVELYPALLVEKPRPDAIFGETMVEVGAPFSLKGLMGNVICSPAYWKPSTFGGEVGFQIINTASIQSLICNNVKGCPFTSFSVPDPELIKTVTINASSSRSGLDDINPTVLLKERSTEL

[2] = test system: MCF7 human breast adenocarcinoma cell line; experiment: MTT cell viability assay, MCF-7; format: cell-based; conditions: MCF7, 48 h, read-out: MCF-7 IC50
[3] = test system: Hep3b hepatocellular carcinoma cell line; experiment: MTT cell viability assay, HEP-3B; format: cell-based; conditions: Homo sapiens, 48 h, read-out: HEP-3B IC50
normal fibroblast F180 = experiment: MTT cell viability assay, F180; format: cell-based; conditions: F180, 48 h, read-out: F180 IC50
breast MCF7 cells = experiment: Cell cycle analysis by flow cytometry; format: cell-based, human; conditions: for cell cycle arrest phase: compound at its IC50; for %G0-G1 / %G2-M / %S: compound at its IC50, 24 h
Procedure, shortened: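 MCF7 breast cells were exposed to the test compound for 24 h, then rinsed with PBS, centrifuged and fixed in 70% ethanol. After a PBS wash they were suspended in 0.1 mg/mL RNase and stained with propidium iodide. Flow cytometry on a FACS Calibur measured DNA content to give G0/G1, S and G2/M distribution against negative control.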

MCF7 breast cells = experiment: Apoptosis by Annexin-V-FITC/PI flow cytometry; format: cell-based, human; conditions: for Apoptosis Early / Apoptosis Late / Apoptosis Total / Necrosis: compound at its IC50, 24 h; for late apoptosis increase compared to control: control 0.27% (late); for early apoptosis increase compared to control: control 0.41% (early)
Procedure, shortened: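 MCF7 breast cells were treated with the test compound for 24 h, then collected and rinsed twice with PBS. They were stained with Annexin-V-FITC plus propidium iodide for 30 min at room temperature in the dark. Analysis on a FACS Calibur flow cytometer gave early apoptotic, late apoptotic and necrotic fractions, compared against untreated control.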

aromatase (CYP19A) = biological target: T3, aromatase (CYP19A) (Homo sapiens, UniProt P11511); experiment: Aromatase; format: biochemical
T3 sequence (P11511 1-503): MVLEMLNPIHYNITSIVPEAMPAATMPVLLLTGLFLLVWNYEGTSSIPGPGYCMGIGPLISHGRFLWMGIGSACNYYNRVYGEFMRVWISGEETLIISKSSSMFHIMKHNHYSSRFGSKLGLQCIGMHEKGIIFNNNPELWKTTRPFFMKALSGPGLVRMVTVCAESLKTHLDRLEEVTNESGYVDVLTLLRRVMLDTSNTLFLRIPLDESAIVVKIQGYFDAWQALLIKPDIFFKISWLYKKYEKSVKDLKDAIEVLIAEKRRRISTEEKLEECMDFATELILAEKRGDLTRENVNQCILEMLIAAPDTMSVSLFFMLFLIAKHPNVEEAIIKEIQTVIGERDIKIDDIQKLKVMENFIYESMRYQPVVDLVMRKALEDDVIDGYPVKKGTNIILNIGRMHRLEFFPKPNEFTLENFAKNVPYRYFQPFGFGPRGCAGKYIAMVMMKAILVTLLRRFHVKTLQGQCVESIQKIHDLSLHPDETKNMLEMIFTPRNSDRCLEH

EGFR = EGFR (Homo sapiens, UniProt P00533); experiment: EGFR Kinase Assay Kit; format: biochemical
EGFR, sequence (P00533 25-1210): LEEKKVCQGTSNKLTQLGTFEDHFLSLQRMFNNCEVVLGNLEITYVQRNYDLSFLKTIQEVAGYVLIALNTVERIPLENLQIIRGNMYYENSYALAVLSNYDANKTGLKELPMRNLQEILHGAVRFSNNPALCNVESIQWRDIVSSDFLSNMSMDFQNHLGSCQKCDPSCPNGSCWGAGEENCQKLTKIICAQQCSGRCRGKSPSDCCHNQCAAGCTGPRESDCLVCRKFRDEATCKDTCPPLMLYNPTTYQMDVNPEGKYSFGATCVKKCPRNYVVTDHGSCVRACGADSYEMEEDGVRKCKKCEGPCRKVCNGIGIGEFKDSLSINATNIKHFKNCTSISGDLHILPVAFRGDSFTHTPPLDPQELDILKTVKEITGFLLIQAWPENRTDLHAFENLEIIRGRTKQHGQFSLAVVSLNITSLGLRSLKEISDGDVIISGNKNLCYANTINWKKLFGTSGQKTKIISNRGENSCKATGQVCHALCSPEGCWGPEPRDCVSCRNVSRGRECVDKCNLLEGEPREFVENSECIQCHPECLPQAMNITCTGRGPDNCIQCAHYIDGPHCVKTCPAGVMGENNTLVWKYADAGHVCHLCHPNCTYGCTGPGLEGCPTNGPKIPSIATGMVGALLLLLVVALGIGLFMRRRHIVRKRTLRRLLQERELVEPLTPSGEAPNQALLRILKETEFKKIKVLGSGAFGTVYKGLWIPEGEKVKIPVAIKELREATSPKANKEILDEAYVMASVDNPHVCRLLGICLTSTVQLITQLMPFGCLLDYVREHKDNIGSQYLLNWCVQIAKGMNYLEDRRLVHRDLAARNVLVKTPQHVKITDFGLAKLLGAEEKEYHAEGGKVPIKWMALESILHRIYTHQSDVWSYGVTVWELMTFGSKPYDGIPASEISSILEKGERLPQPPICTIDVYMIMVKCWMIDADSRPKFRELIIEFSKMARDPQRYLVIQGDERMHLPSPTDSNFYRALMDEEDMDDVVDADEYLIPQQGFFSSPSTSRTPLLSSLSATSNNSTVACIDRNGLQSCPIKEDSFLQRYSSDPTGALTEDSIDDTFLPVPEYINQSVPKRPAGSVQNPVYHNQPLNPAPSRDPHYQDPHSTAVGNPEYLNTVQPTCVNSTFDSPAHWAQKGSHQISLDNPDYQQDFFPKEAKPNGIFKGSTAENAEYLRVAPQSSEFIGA
Procedure, shortened: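 Kinase kit assay. Each well held kinase buffer with DTT, ATP, and Poly(Glu:Tyr 4:1) PTK substrate (10 mg/ml stock). Test compound was added, and diluted EGFR enzyme started the reaction. Incubated 40 min at 30 °C, then Kinase-Glo Max reagent for 15 min at room temperature, and luminescence read. Controls were no-inhibitor wells and enzyme-free blanks.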

B-RAF^V600E = B-RAF^V600E (Homo sapiens, UniProt P15056, V600E); experiment: B-RAF^V600E Kinase Assay Kit; format: biochemical
B-RAF^V600E, sequence (P15056 whole entry V600E): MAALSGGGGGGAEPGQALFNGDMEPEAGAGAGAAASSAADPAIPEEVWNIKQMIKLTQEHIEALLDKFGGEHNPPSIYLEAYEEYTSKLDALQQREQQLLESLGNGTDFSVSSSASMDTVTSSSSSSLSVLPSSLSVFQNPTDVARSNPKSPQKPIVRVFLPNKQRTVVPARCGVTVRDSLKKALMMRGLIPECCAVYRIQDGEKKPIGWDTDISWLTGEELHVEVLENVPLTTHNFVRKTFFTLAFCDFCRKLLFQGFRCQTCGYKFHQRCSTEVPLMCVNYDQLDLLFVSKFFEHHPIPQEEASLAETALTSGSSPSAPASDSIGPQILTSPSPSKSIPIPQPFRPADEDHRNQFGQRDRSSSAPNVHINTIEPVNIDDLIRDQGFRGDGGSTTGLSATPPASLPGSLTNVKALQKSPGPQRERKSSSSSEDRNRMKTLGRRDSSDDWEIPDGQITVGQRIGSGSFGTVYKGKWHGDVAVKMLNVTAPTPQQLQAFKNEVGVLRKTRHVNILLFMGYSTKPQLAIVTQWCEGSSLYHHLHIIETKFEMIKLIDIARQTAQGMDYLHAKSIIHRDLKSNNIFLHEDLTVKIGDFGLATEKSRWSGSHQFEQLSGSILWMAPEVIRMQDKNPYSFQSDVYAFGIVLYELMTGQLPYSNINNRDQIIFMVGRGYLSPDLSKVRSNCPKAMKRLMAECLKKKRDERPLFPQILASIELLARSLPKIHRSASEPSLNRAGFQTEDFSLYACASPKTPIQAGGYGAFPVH

IC50 (HCT116 colorectal cancer): 4.8 µM
IC50 ([1]; MTT, 48 h, mean of six values): 6 µM
Structure (SMILES): O=c1[nH]cc(F)c(=O)[nH]1 [Compound 5-F.U., reference compound]

IC50 (COX-1): 4.84 ± 0.02 µM
IC50 (COX-2): 0.343 ± 0.07 µM
COX-2 S.I. (COX-2): 14.11
Structure (SMILES): Cc1c(-c2nnc(SC/C(=N/O)c3ccccc3)n2-c2ccccc2)nnn1-c1ccc(S(N)(=O)=O)cc1 [Compound 19a, (E)-4-(4-(5-((2-(hydroxyimino)-2-phenylethyl)thio)-4-phenyl-4H-1,2,4-triazol-3-yl)-5-methyl-1H-1,2,3-triazol-1-yl)benzenesulfonamide]

IC50 (COX-1): 4.42 ± 0.021 µM
IC50 (COX-2): 0.485 ± 0.048 µM
COX-2 S.I. (COX-2): 9.11
Structure (SMILES): Cc1ccc(/C(CSc2nnc(-c3nnn(-c4ccc(S(N)(=O)=O)cc4)c3C)n2-c2ccccc2)=N\O)cc1 [Compound 19b, (E)-4-(4-(5-((2-(hydroxyimino)-2-(p-tolyl)ethyl)thio)-4-phenyl-4H-1,2,4-triazol-3-yl)-5-methyl-1H-1,2,3-triazol-1-yl)benzenesulfonamide]

IC50 (COX-1): 10.7 ± 0.025 µM
IC50 (COX-2): 0.309 ± 0.041 µM
COX-2 S.I. (COX-2): 34.62
IC50 [2]: 14 µM
IC50 [3]: 4.5 to 14 µM
IC50 ([1]; Homo sapiens, A549, 48 h): 4.5 µM
IC50 (aromatase (CYP19A)): 22.4 µM
IC50 (EGFR): 0.112 µM
IC50 (B-RAF^V600E): 0.09 µM
Structure (SMILES): COc1ccc(/C(CSc2nnc(-c3nnn(-c4ccc(S(N)(=O)=O)cc4)c3C)n2-c2ccccc2)=N\O)cc1 [Compound 19c, (E)-4-(4-(5-((2-(hydroxyimino)-2-(4-methoxyphenyl)ethyl)thio)-4-phenyl-4H-1,2,4-triazol-3-yl)-5-methyl-1H-1,2,3-triazol-1-yl)benzenesulfonamide]
IC50 (normal fibroblast F180): 15.4 µM
cell cycle arrest phase (breast MCF7 cells): cell cycle arrest at G2/M phase
%G0-G1 (breast MCF7 cells): 37.88%
%G2-M (breast MCF7 cells): 26.98%
%S (breast MCF7 cells): 35.14%
Apoptosis Early (MCF7 breast cells): 21.85%
Apoptosis Late (MCF7 breast cells): 12.36%
Apoptosis Total (MCF7 breast cells): 41.55
Necrosis (MCF7 breast cells): 7.34%
late apoptosis increase compared to control (MCF7 breast cells): 45.77 fold
early apoptosis increase compared to control (MCF7 breast cells): 53.29 fold

IC50 (COX-1): 4.63 ± 0.023 µM
IC50 (COX-2): 0.437 ± 0.037 µM
COX-2 S.I. (COX-2): 10.59
Structure (SMILES): Cc1c(-c2nnc(SC/C(=N/O)c3ccc(Cl)cc3)n2-c2ccccc2)nnn1-c1ccc(S(N)(=O)=O)cc1 [Compound 19d, (E)-4-(4-(5-((2-(4-chlorophenyl)-2-(hydroxyimino)ethyl)thio)-4-phenyl-4H-1,2,4-triazol-3-yl)-5-methyl-1H-1,2,3-triazol-1-yl)benzenesulfonamide]

IC50 (COX-1): 4.76 ± 0.034 µM
IC50 (COX-2): 0.394 ± 0.031 µM
COX-2 S.I. (COX-2): 12.08
Structure (SMILES): COc1ccc(-n2c(SC/C(=N/O)c3ccccc3)nnc2-c2nnn(-c3ccc(S(N)(=O)=O)cc3)c2C)cc1 [Compound 19g, (E)-4-(4-(5-((2-(hydroxyimino)-2-phenylethyl)thio)-4-(4-methoxyphenyl)-4H-1,2,4-triazol-3-yl)-5-methyl-1H-1,2,3-triazol-1-yl)benzenesulfonamide]

IC50 (COX-1): 8.6 ± 0.027 µM
IC50 (COX-2): 0.309 ± 0.071 µM
COX-2 S.I. (COX-2): 27.83
IC50 [2]: 15 µM
IC50 ([1]; Homo sapiens, A549, 48 h): 4 µM
IC50 (aromatase (CYP19A)): 22.7 µM
IC50 (EGFR): 0.169 µM
IC50 (B-RAF^V600E): 0.07 µM
Structure (SMILES): COc1ccc(-n2c(SC/C(=N/O)c3ccc(C)cc3)nnc2-c2nnn(-c3ccc(S(N)(=O)=O)cc3)c2C)cc1 [Compound 19h, (E)-4-(4-(5-((2-(hydroxyimino)-2-(p-tolyl)ethyl)thio)-4-(4-methoxyphenyl)-4H-1,2,4-triazol-3-yl)-5-methyl-1H-1,2,3-triazol-1-yl)benzenesulfonamide]
IC50 (normal fibroblast F180): 11.3 µM
cell cycle arrest phase (breast MCF7 cells): cell cycle arrest at G2/M phase
%G0-G1 (breast MCF7 cells): 45.44%
%G2-M (breast MCF7 cells): 26.39%
%S (breast MCF7 cells): 28.17%
Apoptosis Early (MCF7 breast cells): 22.54%
Apoptosis Late (MCF7 breast cells): 14.91%
Apoptosis Total (MCF7 breast cells): 42.21
Necrosis (MCF7 breast cells): 4.76%
late apoptosis increase compared to control (MCF7 breast cells): 55.22 fold
early apoptosis increase compared to control (MCF7 breast cells): 54.97 fold

IC50 (COX-1): 4.6 ± 0.048 µM
IC50 (COX-2): 0.363 ± 0.061 µM
COX-2 S.I. (COX-2): 12.67
Structure (SMILES): COc1ccc(/C(CSc2nnc(-c3nnn(-c4ccc(S(N)(=O)=O)cc4)c3C)n2-c2ccc(OC)cc2)=N\O)cc1 [Compound 19i, (E)-4-(4-(5-((2-(hydroxyimino)-2-(4-methoxyphenyl)ethyl)thio)-4-(4-methoxyphenyl)-4H-1,2,4-triazol-3-yl)-5-methyl-1H-1,2,3-triazol-1-yl)benzenesulfonamide]

IC50 (COX-1): 3.43 ± 0.026 µM
IC50 (COX-2): 0.397 ± 0.025 µM
COX-2 S.I. (COX-2): 8.63
IC50 [3]: 4.5 µM
Structure (SMILES): COc1ccc(-n2c(SC/C(=N/O)c3ccc(Cl)cc3)nnc2-c2nnn(-c3ccc(S(N)(=O)=O)cc3)c2C)cc1 [Compound 19j, (E)-4-(4-(5-((2-(4-chlorophenyl)-2-(hydroxyimino)ethyl)thio)-4-(4-methoxyphenyl)-4H-1,2,4-triazol-3-yl)-5-methyl-1H-1,2,3-triazol-1-yl)benzenesulfonamide]

IC50 [2]: 0.3 µM
Structure (SMILES): COc1cccc2c1C(=O)c1c(O)c3c(c(O)c1C2=O)C[C@@](O)(C(=O)CO)C[C@@H]3O[C@H]1C[C@H](N)[C@H](O)[C@H](C)O1 [Doxorubicin, doxorubicin, reference compound]
IC50 (normal fibroblast F180): 4.28 µM

IC50 (EGFR): 0.037 µM
Structure (SMILES): COC(=O)N[C@@H](C)CNc1nccc(-c2cn(C(C)C)nc2-c2cc(Cl)cc(NS(C)(=O)=O)c2F)n1 [Encorafenib, encorafenib, reference compound]

IC50 [3]: 3.5 µM
Structure (SMILES): CNC(=O)c1cc(Oc2ccc(NC(=O)Nc3ccc(Cl)c(C(F)(F)F)c3)cc2)ccn1 [Sorafenib, sorafenib, reference compound]
